# Results as given in ChEMBL document CHEMBL1139027, “Design and synthesis of potent and subtype-selective PPARalpha agonists” (Bioorg Med Chem Lett, 2006).
# Columns and labels:
# [1] = molecular target: T1, Peroxisome proliferator-activated receptor alpha (Homo sapiens, UniProt Q07869); experiment: Binding affinity to human PPAR alpha
# T1 sequence (Q07869 whole entry): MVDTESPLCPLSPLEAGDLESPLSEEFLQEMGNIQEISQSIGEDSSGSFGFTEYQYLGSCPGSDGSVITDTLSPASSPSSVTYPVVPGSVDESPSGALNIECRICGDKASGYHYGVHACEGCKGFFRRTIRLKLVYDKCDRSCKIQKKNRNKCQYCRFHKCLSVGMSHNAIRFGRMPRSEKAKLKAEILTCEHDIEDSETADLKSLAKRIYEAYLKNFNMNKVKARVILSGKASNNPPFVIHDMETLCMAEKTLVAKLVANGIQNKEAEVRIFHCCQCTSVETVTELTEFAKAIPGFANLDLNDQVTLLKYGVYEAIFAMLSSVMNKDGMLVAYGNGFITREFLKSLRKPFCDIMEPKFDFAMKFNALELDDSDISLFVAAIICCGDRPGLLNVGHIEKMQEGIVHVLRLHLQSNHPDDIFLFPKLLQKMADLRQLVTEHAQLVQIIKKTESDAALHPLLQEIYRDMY
# [2] = molecular target: T2, Peroxisome proliferator-activated receptor delta (Homo sapiens, UniProt Q03181); experiment: Binding affinity to human PPAR delta
# T2 sequence (Q03181 whole entry): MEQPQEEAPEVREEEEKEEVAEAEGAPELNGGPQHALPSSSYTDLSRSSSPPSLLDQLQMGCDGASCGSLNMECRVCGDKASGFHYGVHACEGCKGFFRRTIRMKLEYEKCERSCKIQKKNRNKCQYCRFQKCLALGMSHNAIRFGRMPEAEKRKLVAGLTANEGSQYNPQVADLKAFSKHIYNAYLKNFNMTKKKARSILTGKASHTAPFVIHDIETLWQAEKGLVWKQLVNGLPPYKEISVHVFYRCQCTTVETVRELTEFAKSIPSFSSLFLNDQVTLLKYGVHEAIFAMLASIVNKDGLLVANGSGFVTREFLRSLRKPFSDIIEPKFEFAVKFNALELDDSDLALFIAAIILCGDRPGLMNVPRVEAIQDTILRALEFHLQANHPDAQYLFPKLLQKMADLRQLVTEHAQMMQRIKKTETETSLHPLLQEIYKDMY
# [3] = molecular target: T3, Peroxisome proliferator-activated receptor gamma (Homo sapiens, UniProt P37231)
# T3 sequence (P37231 whole entry): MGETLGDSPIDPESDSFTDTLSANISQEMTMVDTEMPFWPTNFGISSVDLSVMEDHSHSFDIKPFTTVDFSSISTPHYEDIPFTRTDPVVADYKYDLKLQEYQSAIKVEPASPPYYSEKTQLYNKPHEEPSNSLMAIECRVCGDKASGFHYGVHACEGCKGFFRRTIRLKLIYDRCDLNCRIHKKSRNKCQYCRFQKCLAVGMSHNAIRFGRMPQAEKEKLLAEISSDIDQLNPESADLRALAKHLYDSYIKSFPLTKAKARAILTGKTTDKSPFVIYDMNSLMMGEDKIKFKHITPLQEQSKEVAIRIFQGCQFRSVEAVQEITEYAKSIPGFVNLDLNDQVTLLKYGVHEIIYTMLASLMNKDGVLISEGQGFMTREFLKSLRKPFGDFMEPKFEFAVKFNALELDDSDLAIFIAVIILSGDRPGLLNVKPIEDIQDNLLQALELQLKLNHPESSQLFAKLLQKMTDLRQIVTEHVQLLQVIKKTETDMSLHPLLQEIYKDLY
# [4] = molecular target: T1, Peroxisome proliferator-activated receptor alpha; experiment: Transactivation by human PPAR alpha in COS1 cells; assay type: functional, cell-based, COS-1
# [5] = molecular target: T3, Peroxisome proliferator-activated receptor gamma; assay type: functional, cell-based, COS-1
# [6] = molecular target: T2, Peroxisome proliferator-activated receptor delta; experiment: Transactivation by human PPAR delta in COS1 cells; assay type: functional, cell-based, COS-1
# Cytochrome P450 2C9 = Cytochrome P450 2C9 (Homo sapiens, UniProt P11712)
# Syrian golden hamster [7] = experiment: Decrease in cholesterol level in Golden Syrian hamster at 100 mg/kg, po; assay type: functional, Mesocricetus auratus; parameters: scale not given: the % may be the effect or the level left
# In short: (§1)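 Male Golden Syrian hamsters (120–150 g, n = 10) on normal rodent chow with free access to water. Sodium salts were given by oral gavage once daily for 9 days in 0.5% methylcellulose vehicle. Serum cholesterol and triglycerides were measured and reported as % change.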
# Syrian golden hamster [8] = experiment: Decrease in triglyceride level in Golden Syrian hamster at 100 mg/kg, po; assay type: functional, Mesocricetus auratus; parameters: scale not given: the % may be the effect or the level left; in short: as §1
# Canis familiaris [9] = experiment: Decrease in cholesterol level in Beagle dog at 50 mg/kg, po; assay type: functional, Canis lupus familiaris; parameters: scale not given: the % may be the effect or the level left
# In short: (§2)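 Male beagle dogs (12–18 kg, n = 5) fed cholesterol-free chow ad libitum with free access to water. Compounds were suspended in 0.5% methylcellulose and gavaged daily for 14 days. Serum cholesterol is reported as a mean value, with final-day data compared against vehicle control.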
# Canis familiaris [10] = experiment: Decrease in cholesterol level in Beagle dog at 4 mg/kg, po; assay type: functional, Canis lupus familiaris; parameters: scale not given: the % may be the effect or the level left; in short: as §2
# Cytochrome P450 2C9, sequence (P11712 whole entry): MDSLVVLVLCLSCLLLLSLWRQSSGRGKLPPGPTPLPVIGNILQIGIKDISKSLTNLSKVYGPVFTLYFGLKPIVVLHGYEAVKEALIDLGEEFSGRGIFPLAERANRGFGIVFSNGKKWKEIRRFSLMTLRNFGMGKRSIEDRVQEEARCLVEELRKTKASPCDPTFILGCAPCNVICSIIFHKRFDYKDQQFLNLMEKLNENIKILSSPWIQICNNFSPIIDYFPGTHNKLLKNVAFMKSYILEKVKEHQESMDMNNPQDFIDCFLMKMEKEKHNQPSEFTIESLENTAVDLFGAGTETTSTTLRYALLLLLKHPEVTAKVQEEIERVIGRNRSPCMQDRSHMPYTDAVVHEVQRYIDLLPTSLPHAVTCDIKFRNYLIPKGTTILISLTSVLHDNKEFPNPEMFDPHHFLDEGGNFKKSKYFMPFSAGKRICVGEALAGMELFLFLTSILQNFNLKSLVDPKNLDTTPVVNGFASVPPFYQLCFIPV
IC50 [1] [nM],IC50 ([2]; read-out: IC50) [nM],IC50 [3],EC50 ([4]; read-out: EC50) [nM],Compound,also measured
262,1340,Not Active,–,O=C(O)C(Cc1ccc(OCCCOc2ccc(Oc3ccc(F)cc3)cc2Cl)cc1)c1ccccc1 (centres undefined),–
22,–,Not Active,2.7,CCC(CC)(Oc1ccc(OCCCOc2ccc(Oc3ccc(F)cc3)cc2Cl)cc1)C(=O)O,IC50 [2]: Not Active; EC50 ([5]; cos-1): Not Active
6,1090,Not Active,3,CC[C@](C)(Oc1ccc(OCCCOc2ccc(Oc3ccc(F)cc3)cc2Cl)cc1)C(=O)O,EC50 ([5]; cos-1): Not Active
101,2410,Not Active,20,CC[C@@](C)(Oc1ccc(OCCCOc2ccc(Oc3ccc(F)cc3)cc2Cl)cc1)C(=O)O,EC50 ([5]; read-out: EC50): > 3000 nM
5,–,–,2.5,CCC(C)(Oc1ccc(OCCCOc2ccc(Oc3ccc(F)cc3)cc2Cl)cc1)C(=O)O (centres undefined),IC50 [2]: Not Active; EC50 ([5]; cos-1): Not Active; IC50 ([3]; read-out: IC50): 1240 nM
–,–,–,62,CC(C)(Oc1ccc(OCCOc2ccc(Oc3ccc(F)cc3)cc2Cl)cc1)C(=O)O,EC50 ([1]; read-out: EC50): 87 nM; EC50 [2]: Not Active; EC50 ([5]; cos-1): Not Active; EC50 [3]: Not Active; EC50 ([6]; cos-1): Not Active
675,> 50,–,–,O=C(O)CCc1ccc(OCCCOc2ccc(Oc3ccc(F)cc3)cc2Cl)cc1,–
125,–,Not Active,–,CCC1(CC)C=C(C(F)(F)F)c2cc(Cl)c(OCCCOc3ccc(O[C@](C)(CC)C(=O)O)cc3)cc2O1,IC50 [2]: Not Active
157,3270,Not Active,–,CC[C@@](C)(Oc1ccc(OCCCOc2ccc3c(C(F)(F)F)cc(=O)oc3c2Cl)cc1)C(=O)O,–
42,4630,–,54.1,CC[C@@](C)(Cc1ccc(OCCCOc2ccccc2Cl)cc1)C(=O)O,–
156,1170,Not Active,–,CCC(Cc1ccc(OCCCOc2ccc(Oc3ccc(F)cc3)cc2Cl)cc1)C(=O)O (centres undefined),–
208,4070,Not Active,–,CC(Cc1ccc(OCCCOc2ccc(Oc3ccc(F)cc3)cc2Cl)cc1)C(=O)O (centres undefined),–
6090,–,Not Active,–,CC[C@@](C)(Cc1ccc(OCCCOc2ccc3c(C)cc(O)nc3c2)cc1)C(=O)O,IC50 [2]: Not Active
30,2390,–,20,CC(C)(Oc1ccc(OCCCOc2ccc(Oc3ccc(F)cc3)cc2Cl)cc1)C(=O)O,EC50 ([6]; read-out: EC50): > 3000 nM
–,–,–,–,CCCc1cc(Oc2ccc(F)cc2)ccc1OCCCOc1ccc(C2SC(=O)NC2=O)cc1 (centres undefined),EC50 [1]: Not Active; EC50 ([4]; cos-1): Not Active; EC50 [2]: Not Active; EC50 ([6]; cos-1): Not Active
–,–,–,21,CC(C)(Oc1cccc(OCCCOc2ccc(Oc3ccc(F)cc3)cc2Cl)c1)C(=O)O,EC50 ([1]; read-out: EC50): 36 nM; EC50 [3]: Not Active
130,1130,Not Active,454,CCCC(Cc1ccc(OCCCOc2ccc(Oc3ccc(F)cc3)cc2Cl)cc1)C(=O)O (centres undefined),–
116,1350,Not Active,15,O=C(O)C(Cc1ccc(OCCCOc2ccc(Oc3ccc(F)cc3)cc2Cl)cc1)C1CCC1 (centres undefined),EC50 ([5]; cos-1): Not Active
–,–,–,–,CC(C)(Oc1ccccc1OCCCOc1ccc(Oc2ccc(F)cc2)cc1Cl)C(=O)O,EC50 [1]: Not Active; EC50 [2]: Not Active; EC50 [3]: Not Active
–,–,–,–,CC(C)OC(=O)C(C)(C)Oc1ccc(C(=O)c2ccc(Cl)cc2)cc1 [FENOFIBRATE],Activity (Syrian golden hamster [7]): -31%; Activity (Syrian golden hamster [8]): -30%; Activity (Canis familiaris [9]): -18%
–,–,–,–,CCC(C)(C)C(=O)O[C@H]1C[C@@H](C)C=C2C=C[C@H](C)[C@H](CC[C@@H]3C[C@@H](O)CC(=O)O3)[C@H]21 [SIMVASTATIN],Activity (Canis familiaris [10]): -19%

Compound,IC50 [1] [nM],IC50 ([2]; read-out: IC50) [nM],IC50 [3],EC50 ([4]; read-out: EC50) [nM],also measured
CCCc1cc(Oc2ccc(F)cc2)ccc1OCCCOc1ccc(OC(C)(C)C(=O)O)cc1,–,–,–,51,EC50 ([1]; read-out: EC50): 110 nM; EC50 ([2]; read-out: EC50): 106 nM; EC50 ([6]; read-out: EC50): 55 nM
CC[C@@](C)(Cc1ccc(OCCCOc2ccc3c(C(F)(F)F)cc(=O)oc3c2C)cc1)C(=O)O,49,134,Not Active,10,–
CC[C@@](C)(Cc1ccc(OCCCOc2ccc(CC(F)(F)F)cc2Cl)cc1)C(=O)O,< 1,> 70000,–,< 1,EC50 ([5]; cos-1): Not Active; IC50 ([3]; read-out: IC50): > 6000 nM; IC50 (Cytochrome P450 2C9): < 50 nM
CC(C)(Oc1ccc(OCCCCOc2ccc(Oc3ccc(F)cc3)cc2Cl)cc1)C(=O)O,–,–,–,35,EC50 ([1]; read-out: EC50): 66 nM; EC50 ([2]; read-out: EC50): 545 nM; EC50 ([6]; read-out: EC50): 284 nM
